The values below come from paper PMC9233141 (ChemMedChem, 2022).

In test [1] the target is T1, PKN3 (Homo sapiens, UniProt Q6P5Z2). Kind of test: split-luciferase binding assay.
For a further test, the system named is human kinome. The note with it: at 1 μM, across the human kinome; cited from earlier work.
For test [2], the target named is T1, PKN3. Kind of test: PKN3 NanoBRET in-cell target engagement. It counts as cell-based. In outline: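 Full-length PKN3 with N-terminal NanoLuc (Gly-Ser-Ser-Gly linker) transiently expressed in HEK-293 cells for 20-30 hr at 37°C/5% CO2. Cells in Opti-MEM at 2 x 10^4/well are equilibrated 2 h with tracer K-5 (1000 nM final) and test compound. NanoBRET substrate and extracellular NanoLuc inhibitor are added, and donor/acceptor luminescence is read. IC50 comes from a variable-slope fit, normalised to controls when needed.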
(BRET reads energy transfer from a luciferase to a nearby fluorophore.)

Test [3] deals with kinases in lysates of SUM159 cells. Description: MIB-MS kinome profiling. It counts as binding. The note with it: 1 μM; for kinases on which activity was detected: threshold 5-fold change.
Test [4] concerns GAK. Description: GAK FRET binding. The note with it: compared to 14.
Test [5] concerns GAK. The following applies: read-out: GAK activity in cells IC50; GAK NanoBRET; cited from earlier work.
Test [6] concerns GAK. Description: GAK NanoBRET. It counts as cell-based. The note with it: NanoBRET GAK vs PKN3.
The next test concerns the target ACVR1. The note with it: read-out: ACVR1 Kd; DiscoverX profiling; cited from earlier work.
For another test, the target named is NLK. The following applies: read-out: Kd NLK; DiscoverX KinomeSCAN, prior annotation of PKIS2; cited from earlier work.
Setting [7] is: PKN3 IC50, SLCA assay (n=2), 8-point dose response.

Molecules are shown by their SMILES.

T1 sequence (Q6P5Z2 whole entry): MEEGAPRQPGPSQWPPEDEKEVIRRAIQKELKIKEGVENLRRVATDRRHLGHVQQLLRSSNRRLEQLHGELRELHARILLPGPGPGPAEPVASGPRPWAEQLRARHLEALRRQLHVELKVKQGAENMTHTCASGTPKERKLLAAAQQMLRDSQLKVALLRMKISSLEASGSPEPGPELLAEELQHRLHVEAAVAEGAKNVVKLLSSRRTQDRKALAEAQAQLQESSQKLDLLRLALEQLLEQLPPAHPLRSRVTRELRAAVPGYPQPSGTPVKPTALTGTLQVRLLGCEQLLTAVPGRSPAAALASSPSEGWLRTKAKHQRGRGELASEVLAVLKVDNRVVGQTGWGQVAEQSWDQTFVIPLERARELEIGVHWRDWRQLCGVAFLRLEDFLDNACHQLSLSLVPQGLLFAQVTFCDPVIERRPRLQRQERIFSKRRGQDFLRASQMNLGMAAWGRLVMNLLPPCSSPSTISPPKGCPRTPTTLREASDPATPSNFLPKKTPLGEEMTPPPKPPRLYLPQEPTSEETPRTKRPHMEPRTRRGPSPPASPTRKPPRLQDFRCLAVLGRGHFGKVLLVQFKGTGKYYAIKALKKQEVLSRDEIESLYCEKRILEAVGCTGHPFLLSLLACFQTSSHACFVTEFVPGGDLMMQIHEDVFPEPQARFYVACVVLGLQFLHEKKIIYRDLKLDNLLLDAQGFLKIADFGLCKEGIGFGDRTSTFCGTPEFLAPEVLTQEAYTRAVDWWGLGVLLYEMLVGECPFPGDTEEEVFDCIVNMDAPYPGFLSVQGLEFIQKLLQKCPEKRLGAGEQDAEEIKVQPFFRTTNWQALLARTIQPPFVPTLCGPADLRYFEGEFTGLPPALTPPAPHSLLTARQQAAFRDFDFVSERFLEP

Regarding `COc1cc2c(Nc3ccc(Br)cc3F)ncnc2cc1OCC1CCN(C)CC1` [Vandetanib], the 50% inhibitory concentration (IC50) (in general, the concentration that inhibits the measured activity by half) at PKN3 [1] (setting [7]) turned out to be 540 nM.
Regarding `COc1cc(Nc2ccnc3cc(-c4ccncc4)ccc23)cc(OC)c1OC` [Compound 3], the IC50 on PKN3 [1] (PKN3 IC50, SLCA assay) worked out at 9 nM. Also, the “number of kinases inhibited >90%” value with human kinome is listed as greater than 18 kinases.
`COc1cc2nccc(Oc3ccc(NC(=O)C4(C(=O)Nc5ccc(F)cc5)CC4)cc3)c2cc1OC` [Cabozantinib] had an IC50 on PKN3 [1] (setting [7]) of 42000 nM.
The same measure, in the same setting: next, `CNC(=O)CN1CCC(Oc2cc3c(Nc4cccc(Cl)c4F)ncnc3cc2OC)CC1` [Sapitinib]: 44000 nM.
For the molecule `COc1cc2c(Nc3ccc(Cl)c(Cl)c3F)ncnc2cc1OC[C@@H]1C[C@@H]2CN(C)C[C@@H]2C1` [Tesevatinib], the IC50 at PKN3 [1] (setting [7]) was found to be 240 nM.
Molecule `CS(=O)(=O)CCNCc1ccc(-c2ccc3ncnc(Nc4ccc(OCc5cccc(F)c5)c(Cl)c4)c3c2)o1` [Lapatinib] displayed an IC50 at PKN3 [1] (setting [7]) of 5900 nM. The “PKN3 binding, in words” value on PKN3 [1] (SLCA assay) is given as “moderate activity”.
As to `COc1cc(Nc2ccnc3cc(I)ccc23)cc(OC)c1OC` [Compound 16, 7-iodo-N-(3,4,5-trimethoxyphenyl)quinolin-4-amine], the IC50 is 1300 nM against PKN3 [2] and 74 nM in the test on GAK [5]. On PKN3 [2] (PKN3), the “drop off in activity from cell free SLCA assay to NanoBRET” value was roughly 100 fold. Also, the kinome profile entry in test [3] was “narrow spectrum”. The “kinases on which activity was detected” value in test [3] is “PKN3, NLK, GAK, AVCR1 and RIPK2”. The “decrease in GAK activity” value with GAK [4] came out at 3 fold. Further, the “more potent on GAK than PKN3 in cells” value in the test on GAK [6] is given as 17 fold.
On to `COc1cc(Nc2ccnc3ccc(C(F)(F)F)cc23)cc(OC)c1OC` [Compound 2], for which the kinome profile entry in test [3] is on record as “narrow spectrum”. In [3], the “kinases on which activity was detected” value was “GAK and RIPK2”. The Kd (commonly a measure of binding affinity in units of concentration) was 220 nM on ACVR1 and less than 1000 nM on NLK.
